Results from ChEMBL document CHEMBL1255352, “Polyclonal population structure of Streptococcus pneumoniae isolates in Spain carrying mef and mef plus erm(B)” (2008).
Values after ≈ are worked out from the molar mass of the structure shown.

Columns and labels:
Streptococcus pneumoniae [1] = test: Antibacterial activity against mef-positive Streptococcus pneumoniae isolates assessed as resistance incidence by broth microdilution method; type: functional
Summary of the method: (§1)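 Clinical isolates were tested by CLSI broth microdilution against penicillin G, cefotaxime, erythromycin, clindamycin, telithromycin, tetracycline and levofloxacin, incubated at 35°C in ambient air, with ATCC 49619 as the control in each run. Isolates were classed as resistant using CLSI breakpoints.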

Streptococcus pneumoniae [2] = test: Antibacterial activity against mef(E)-positive Streptococcus pneumoniae isolate Spain 9V-3 by broth microdilution method; type: functional
Summary of the method: (§2)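 Broth microdilution MICs per CLSI guidelines. Agents tested were penicillin G, cefotaxime, erythromycin, clindamycin, telithromycin, tetracycline and levofloxacin. Plates were incubated at 35°C in ambient air. S. pneumoniae ATCC 49619 served as the reference strain in each run.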

Streptococcus pneumoniae [3] = test: Antibacterial activity against erm(B) and mef(E)-positive Streptococcus pneumoniae isolate Sweden 15A-25 by broth microdilution method; type: functional
Summary of the method: (§3)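 MICs by broth microdilution following CLSI guidelines, incubated at 35°C in ambient air. S. pneumoniae ATCC 49619 served as reference strain in each run. CLSI breakpoints applied. Isolates typed for mef(A)/mef(E) by PCR and by MLST.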

Streptococcus pneumoniae [4] = test: Antibacterial activity against mef-positive Streptococcus pneumoniae isolates by broth microdilution method; type: functional; summary of the method: as §2
Streptococcus pneumoniae [5] = test: Antibacterial activity against erm(B) and mef(E)-positive Streptococcus pneumoniae isolate CC-6B by broth microdilution method
Streptococcus pneumoniae [6] = test: Antibacterial activity against mef and erm(B) positive Streptococcus pneumoniae isolates assessed as resistance incidence by broth microdilution method; type: functional; summary of the method: as §1
Streptococcus pneumoniae [7] = test: Antibacterial activity against mef and erm(B) positive Streptococcus pneumoniae isolates by broth microdilution method; type: functional; summary of the method: as §2
Streptococcus pneumoniae [8] = test: Antibacterial activity against erm(B) and mef(E)-positive Streptococcus pneumoniae isolate Spain 6B by broth microdilution method; type: functional; summary of the method: as §3

SMILES	Activity (Streptococcus pneumoniae [1]) [%]	MIC (Streptococcus pneumoniae [2]) [µg/mL]	MIC (Streptococcus pneumoniae [3]) [µg/mL]	MIC50 (Streptococcus pneumoniae [4]) [µg/mL]	MIC90 (Streptococcus pneumoniae [4]) [µg/mL]	MIC (Streptococcus pneumoniae [5]) [µg/mL]	Activity (Streptococcus pneumoniae [6]) [%]	MIC50 (Streptococcus pneumoniae [7]) [µg/mL]	MIC90 (Streptococcus pneumoniae [7]) [µg/mL]	MIC (Streptococcus pneumoniae [8]) [µg/mL]
CO/N=C(\C(=O)N[C@@H]1C(=O)N2C(C(=O)O)=C(COC(C)=O)CS[C@H]12)c1csc(N)n1 [CEFOTAXIME]	17.7	0.06 (≈ 0.132 µM)	0.06 (≈ 0.132 µM)	0.01 (≈ 0.022 µM)	0.25 (≈ 0.549 µM)	0.12 (≈ 0.263 µM)	4.4	0.5 (≈ 1.1 µM)	2 (≈ 4.39 µM)	1 (≈ 2.2 µM)
CCC[C@@H]1C[C@@H](C(=O)N[C@@H]([C@H]2O[C@H](SC)[C@H](O)[C@@H](O)[C@H]2O)[C@H](C)Cl)N(C)C1 [CLINDAMYCIN]	0	0.03 (≈ 0.0706 µM)	≥ 64	0.03 (≈ 0.0706 µM)	0.25 (≈ 0.588 µM)	32 (≈ 75.3 µM)	62.2	64 (≈ 151 µM)	> 64	≥ 64
CC[C@H]1OC(=O)[C@H](C)[C@@H](O[C@H]2C[C@@](C)(OC)[C@@H](O)[C@H](C)O2)[C@H](C)[C@@H](O[C@@H]2O[C@H](C)C[C@H](N(C)C)[C@H]2O)[C@](C)(O)C[C@@H](C)C(=O)[C@H](C)[C@@H](O)[C@]1(C)O [ERYTHROMYCIN]	–	0.5 (≈ 0.681 µM)	≥ 64	4 (≈ 5.45 µM)	16 (≈ 21.8 µM)	32 (≈ 43.6 µM)	–	64 (≈ 87.2 µM)	> 64	≥ 64
C[C@H]1COc2c(N3CCN(C)CC3)c(F)cc3c(=O)c(C(=O)O)cn1c23.C[C@H]1COc2c(N3CCN(C)CC3)c(F)cc3c(=O)c(C(=O)O)cn1c23.O [LEVOFLOXACIN]	–	–	–	1	1	–	–	1	1	–
CC1(C)S[C@@H]2[C@H](NC(=O)Cc3ccccc3)C(=O)N2[C@H]1C(=O)O [PENICILLIN G]	35.5	0.12 (≈ 0.359 µM)	0.12 (≈ 0.359 µM)	0.03 (≈ 0.0897 µM)	1 (≈ 2.99 µM)	0.12 (≈ 0.359 µM)	46.7	1 (≈ 2.99 µM)	4 (≈ 12 µM)	4 (≈ 12 µM)
CC[C@H]1OC(=O)[C@H](C)C(=O)[C@H](C)[C@@H](O[C@@H]2O[C@H](C)C[C@H](N(C)C)[C@H]2O)[C@](C)(OC)C[C@@H](C)C(=O)[C@H](C)[C@H]2N(CCCCn3cnc(-c4cccnc4)c3)C(=O)O[C@]12C [TELITHROMYCIN]	–	0.05 (≈ 0.0616 µM)	0.008 (≈ 0.00985 µM)	0.12 (≈ 0.148 µM)	0.5 (≈ 0.616 µM)	< 0.01	–	0.06 (≈ 0.0739 µM)	0.25 (≈ 0.308 µM)	0.08 (≈ 0.0985 µM)
CN(C)[C@@H]1C(O)=C(C(N)=O)C(=O)[C@@]2(O)C(O)=C3C(=O)c4c(O)cccc4[C@@](C)(O)[C@H]3C[C@@H]12 [TETRACYCLINE]	13.3	0.5 (≈ 1.13 µM)	≥ 64	1 (≈ 2.25 µM)	4 (≈ 9 µM)	4 (≈ 9 µM)	55.5	16 (≈ 36 µM)	> 32	≥ 64
